Experimental data reported in ChEMBL document CHEMBL2021777 (J Med Chem, 2012).
Calls of active or inactive are those of the source.

Experiments:
[1] = target: Neuronal acetylcholine receptor; alpha2/beta2 (Rattus norvegicus, UniProt P12389+P12390); assay: Displacement of [3H] epibatidine from rat alpha2beta2 nAChR by beta scintillation counting; format: protein-complex assay
[2] = target: Neuronal acetylcholine receptor; alpha2/beta4 (Rattus norvegicus, UniProt P12389+P12392); assay: Displacement of [3H] epibatidine from rat alpha2beta4 nAChR by beta scintillation counting; format: protein-complex assay
Chain of Neuronal acetylcholine receptor; alpha2/beta4 (P12389 whole entry): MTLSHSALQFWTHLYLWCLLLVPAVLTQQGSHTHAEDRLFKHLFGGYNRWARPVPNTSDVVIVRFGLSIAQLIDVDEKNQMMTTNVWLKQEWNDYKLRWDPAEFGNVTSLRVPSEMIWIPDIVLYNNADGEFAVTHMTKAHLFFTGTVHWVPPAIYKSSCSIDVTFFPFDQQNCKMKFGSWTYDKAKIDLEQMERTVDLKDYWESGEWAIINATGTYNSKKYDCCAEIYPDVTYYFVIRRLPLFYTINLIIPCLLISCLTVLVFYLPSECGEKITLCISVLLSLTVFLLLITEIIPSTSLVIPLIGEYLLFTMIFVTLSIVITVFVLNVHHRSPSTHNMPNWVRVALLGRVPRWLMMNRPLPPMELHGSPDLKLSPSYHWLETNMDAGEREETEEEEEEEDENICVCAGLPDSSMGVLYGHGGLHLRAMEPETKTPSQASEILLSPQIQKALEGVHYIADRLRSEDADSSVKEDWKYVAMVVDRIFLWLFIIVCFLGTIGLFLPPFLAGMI
Chain of Neuronal acetylcholine receptor; alpha2/beta4 (P12392 whole entry): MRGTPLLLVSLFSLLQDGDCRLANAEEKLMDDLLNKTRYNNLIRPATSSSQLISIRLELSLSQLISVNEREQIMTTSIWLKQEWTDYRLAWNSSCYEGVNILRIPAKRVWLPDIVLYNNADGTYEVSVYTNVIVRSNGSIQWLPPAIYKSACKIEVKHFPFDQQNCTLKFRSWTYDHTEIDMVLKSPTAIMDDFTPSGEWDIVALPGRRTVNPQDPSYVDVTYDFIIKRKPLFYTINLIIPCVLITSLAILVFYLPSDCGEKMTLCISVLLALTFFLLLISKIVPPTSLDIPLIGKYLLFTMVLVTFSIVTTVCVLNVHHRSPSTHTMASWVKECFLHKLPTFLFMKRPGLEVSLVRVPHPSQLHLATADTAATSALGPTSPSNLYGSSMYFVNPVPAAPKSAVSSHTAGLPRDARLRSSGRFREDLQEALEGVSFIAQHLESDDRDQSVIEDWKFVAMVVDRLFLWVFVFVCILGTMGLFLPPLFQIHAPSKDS

[3] = target: Neuronal acetylcholine receptor; alpha3/beta2 (Rattus norvegicus, UniProt P04757+P12390); assay: Displacement of [3H] epibatidine from rat alpha3beta2 nAChR by beta scintillation counting; format: protein-complex assay
Chain of Neuronal acetylcholine receptor; alpha3/beta2 (P04757 whole entry): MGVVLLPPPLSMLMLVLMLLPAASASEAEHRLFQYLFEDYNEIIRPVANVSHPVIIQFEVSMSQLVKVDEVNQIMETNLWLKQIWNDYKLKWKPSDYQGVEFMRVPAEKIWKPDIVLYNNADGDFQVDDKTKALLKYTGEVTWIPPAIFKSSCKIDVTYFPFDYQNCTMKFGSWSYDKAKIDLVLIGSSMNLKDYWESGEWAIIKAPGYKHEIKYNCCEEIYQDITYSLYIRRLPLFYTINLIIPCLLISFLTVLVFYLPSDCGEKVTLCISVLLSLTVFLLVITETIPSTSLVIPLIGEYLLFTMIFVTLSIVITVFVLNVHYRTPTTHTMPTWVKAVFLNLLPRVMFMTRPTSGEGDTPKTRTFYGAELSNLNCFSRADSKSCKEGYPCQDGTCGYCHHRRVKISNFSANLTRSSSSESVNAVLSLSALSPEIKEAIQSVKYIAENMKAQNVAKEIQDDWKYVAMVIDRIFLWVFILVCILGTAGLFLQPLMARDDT
Chain of Neuronal acetylcholine receptor; alpha3/beta2 (P12390 whole entry): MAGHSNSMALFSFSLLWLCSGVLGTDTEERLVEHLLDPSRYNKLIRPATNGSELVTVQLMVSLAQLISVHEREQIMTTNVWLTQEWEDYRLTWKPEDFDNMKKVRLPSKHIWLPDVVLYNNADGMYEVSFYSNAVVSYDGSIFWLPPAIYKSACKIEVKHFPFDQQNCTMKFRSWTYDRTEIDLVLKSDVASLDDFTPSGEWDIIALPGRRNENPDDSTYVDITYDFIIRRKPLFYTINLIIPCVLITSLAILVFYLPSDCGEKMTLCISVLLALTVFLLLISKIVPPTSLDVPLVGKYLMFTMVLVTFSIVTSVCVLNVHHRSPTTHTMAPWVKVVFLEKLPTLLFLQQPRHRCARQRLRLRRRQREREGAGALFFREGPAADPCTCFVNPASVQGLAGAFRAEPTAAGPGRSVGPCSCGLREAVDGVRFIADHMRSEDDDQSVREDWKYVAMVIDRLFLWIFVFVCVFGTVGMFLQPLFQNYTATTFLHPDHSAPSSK

[4] = target: T1, Neuronal acetylcholine receptor; alpha3/beta4 (Rattus norvegicus, UniProt P04757+P12392); assay: Displacement of [3H] epibatidine from rat alpha3beta4 nAChR by beta scintillation counting; format: protein-complex assay
T1 sequence (P04757 whole entry): as the sequence (P04757 whole entry) above
T1 sequence (P12392 whole entry): as the sequence (P12392 whole entry) above

[5] = target: T2, Neuronal acetylcholine receptor; alpha4/beta2 (Rattus norvegicus, UniProt P09483+P12390); assay: Displacement of [3H] epibatidine from rat alpha4beta2 nAChR by beta scintillation counting; format: protein-complex assay
T2 sequence (P09483 whole entry): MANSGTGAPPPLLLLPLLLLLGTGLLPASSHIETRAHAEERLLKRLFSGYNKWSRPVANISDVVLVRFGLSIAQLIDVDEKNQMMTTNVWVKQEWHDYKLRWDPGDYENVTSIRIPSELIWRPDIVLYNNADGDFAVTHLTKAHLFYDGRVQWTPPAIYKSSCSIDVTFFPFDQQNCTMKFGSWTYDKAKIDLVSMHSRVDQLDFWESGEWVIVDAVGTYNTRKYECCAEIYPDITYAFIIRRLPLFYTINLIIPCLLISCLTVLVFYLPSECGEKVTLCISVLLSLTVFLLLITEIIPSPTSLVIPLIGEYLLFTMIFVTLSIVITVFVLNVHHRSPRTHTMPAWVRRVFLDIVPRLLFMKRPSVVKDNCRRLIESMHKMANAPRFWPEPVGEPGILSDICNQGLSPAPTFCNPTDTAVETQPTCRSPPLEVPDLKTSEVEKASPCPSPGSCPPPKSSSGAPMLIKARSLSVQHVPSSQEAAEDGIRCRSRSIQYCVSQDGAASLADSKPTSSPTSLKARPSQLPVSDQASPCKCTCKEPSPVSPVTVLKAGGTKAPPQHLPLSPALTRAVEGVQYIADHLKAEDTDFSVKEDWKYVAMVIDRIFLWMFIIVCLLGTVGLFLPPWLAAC
T2 sequence (P12390 whole entry): as the sequence (P12390 whole entry) above

[6] = target: T2, Neuronal acetylcholine receptor; alpha4/beta2; assay: Displacement of [3H] epibatidine from rat alpha4beta2* nAChR in rat forebrain by beta scintillation counting
[7] = target: Neuronal acetylcholine receptor; alpha4/beta4 (Rattus norvegicus, UniProt P09483+P12392); assay: Displacement of [3H] epibatidine from rat alpha4beta4 nAChR by beta scintillation counting; format: protein-complex assay
Chain of Neuronal acetylcholine receptor; alpha4/beta4 (P09483 whole entry): as the sequence (P09483 whole entry) above
Chain of Neuronal acetylcholine receptor; alpha4/beta4 (P12392 whole entry): as the sequence (P12392 whole entry) above

Rattus norvegicus = organism: Rattus norvegicus; assay: Selectivity ratio of Ki for rat alpha3beta4 to Ki for rat alpha4beta2
Summary of the method: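 Ki values from [3H]epibatidine competition binding at heterologously expressed rat nAChR subtypes, using the PDSP protocol; selectivity taken as the α3β4/α4β2 Ki ratio.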

[8] = target: T3, Neuronal acetylcholine receptor; alpha4/beta2 (Homo sapiens, UniProt P17787+P43681); assay: Agonist activity at human alpha4beta2 nAChR expressed in SH-EP1 cells assessed as 86Rb+ ion efflux after 9.5 mins by flip-plate technique; format: functional, cell-based
T3 sequence (P17787 whole entry): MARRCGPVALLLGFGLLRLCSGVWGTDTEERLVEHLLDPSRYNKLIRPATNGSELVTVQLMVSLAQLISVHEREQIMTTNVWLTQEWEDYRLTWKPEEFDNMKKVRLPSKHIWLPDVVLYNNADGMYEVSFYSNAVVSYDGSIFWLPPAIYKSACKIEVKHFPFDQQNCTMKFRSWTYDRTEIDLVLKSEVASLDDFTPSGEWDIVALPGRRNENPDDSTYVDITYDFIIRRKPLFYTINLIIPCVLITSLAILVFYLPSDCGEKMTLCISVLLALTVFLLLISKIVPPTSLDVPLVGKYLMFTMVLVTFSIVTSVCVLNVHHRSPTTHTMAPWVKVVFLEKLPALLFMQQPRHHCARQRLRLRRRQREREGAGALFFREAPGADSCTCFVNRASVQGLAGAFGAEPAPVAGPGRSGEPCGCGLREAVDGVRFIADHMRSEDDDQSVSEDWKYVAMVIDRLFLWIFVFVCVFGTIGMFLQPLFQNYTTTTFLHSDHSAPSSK
T3 sequence (P43681 whole entry): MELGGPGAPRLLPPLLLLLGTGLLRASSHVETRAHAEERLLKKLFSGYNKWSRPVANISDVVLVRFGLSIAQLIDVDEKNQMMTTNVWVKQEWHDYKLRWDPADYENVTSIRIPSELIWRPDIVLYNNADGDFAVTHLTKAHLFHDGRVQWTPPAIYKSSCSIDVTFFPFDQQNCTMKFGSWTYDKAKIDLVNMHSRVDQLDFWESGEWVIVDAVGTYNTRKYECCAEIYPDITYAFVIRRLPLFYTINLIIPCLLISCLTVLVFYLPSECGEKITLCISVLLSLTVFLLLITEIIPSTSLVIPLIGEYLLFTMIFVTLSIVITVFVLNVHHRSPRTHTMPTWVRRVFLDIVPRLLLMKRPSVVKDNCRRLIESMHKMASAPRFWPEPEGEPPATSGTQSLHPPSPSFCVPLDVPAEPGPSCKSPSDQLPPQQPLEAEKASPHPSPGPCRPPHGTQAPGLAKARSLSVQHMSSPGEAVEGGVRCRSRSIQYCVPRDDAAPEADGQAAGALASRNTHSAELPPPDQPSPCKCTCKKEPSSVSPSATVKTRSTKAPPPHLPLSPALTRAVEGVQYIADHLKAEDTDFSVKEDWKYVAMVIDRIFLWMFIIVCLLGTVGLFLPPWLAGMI
Summary of the method: (§1)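 SH-EP1 human epithelial cells stably transfected with separate human α4 and β2 subunit cDNAs express a mixed population of high-sensitivity (2:3 α4:β2) and low-sensitivity (3:2) α4β2-nAChRs. Cells were kept at low passage (1−26 from frozen stocks). Function was read as 86Rb+ ion flux.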

[9] = target: T3, Neuronal acetylcholine receptor; alpha4/beta2; assay: Agonist activity at human high sensitive and low sensitive alpha4beta2 nAChR expressed in SH-EP1 cells assessed as 86Rb+ ion efflux by flip-plate technique relative to sazetidine-A; format: functional, cell-based
Summary of the method: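 SH-EP1-hα4β2 cells (stably transfected human α4 and β2, low passage 1−26) express mixed high- and low-sensitivity α4β2-nAChRs. Efficacy was measured by 86Rb+ flux on this mixed population. High-sensitivity efficacy was extrapolated by defining a reference agonist as 100% full agonist at the HS receptor.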

[10] = target: T3, Neuronal acetylcholine receptor; alpha4/beta2; assay: Partial agonist activity at human high sensitive alpha4beta2 nAChR expressed in SH-EP1 cells assessed as 86Rb+ ion efflux by flip-plate technique relative to sazetidine-A; format: functional, cell-based
Summary of the method: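 86Rb+ ion flux in SH-EP1 cells stably transfected with separate human α4 and β2 subunit cDNAs, expressing a mixture of high- and low-sensitivity α4β2 nAChRs. Cells kept at low passage (1−26). Efficacy at the HS form extrapolated relative to a reference agonist defined as a 100% full agonist.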

[11] = target: T3, Neuronal acetylcholine receptor; alpha4/beta2; assay: Antagonist activity at human alpha4beta2 nAChR expressed in SH-EP1 cells assessed as inhibition of carbamylcholine induced 86Rb+ ion efflux preincubated for 10 mins prior to carbamylcholine-induction measured after 5 mins by flip-plate technique; format: functional, cell-based; summary of the method: as §1
[12] = target: T3, Neuronal acetylcholine receptor; alpha4/beta2; assay: Antagonist activity at human high sensitive and low sensitive alpha4beta2 nAChR expressed in SH-EP1 cells assessed as inhibition of carbamylcholine induced 86Rb+ ion efflux preincubated for 10 mins prior to carbamylcholine-induction measured after 5 mins by flip-plate technique relative to control; format: functional, cell-based; summary of the method: as §1
[13] = target: T4, Acetylcholine receptor; alpha1/beta1/delta/gamma (Homo sapiens) (UniProt P02708+P07510+P11230+Q07001); assay: Agonist activity at human alpha1beta1gammadelta nAChR expressed in TE671/RD cells at 10 uM by 86Rb+ flux assay; format: functional, cell-based
Summary of the method: (§2)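 Human clonal TE671/RD cells endogenously express muscle-type α1*-nAChRs (α1, β1, γ, δ). Cells were kept at low passage (1−26 from frozen stocks). Function was read as 86Rb+ efflux, with agonist and antagonist modes tested up to 10 μM.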

[14] = target: T4, Acetylcholine receptor; alpha1/beta1/delta/gamma (Homo sapiens); assay: Antagonist activity at human alpha1beta1gammadelta nAChR expressed in TE671/RD cells at 10 uM by 86Rb+ flux assay; format: functional, cell-based; summary of the method: as §2
[15] = target: T5, Neuronal acetylcholine receptors; alpha-3/beta-4, alpha-5, beta-2 (Homo sapiens) (UniProt P17787+P30926+P32297+P30532); assay: Agonist activity at alpha3beta4alpha5beta2 in human SH-SY5Y cells at 10 uM by 86Rb+ flux assay; format: functional, cell-based
Summary of the method: (§3)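 Human neuroblastoma SH-SY5Y cells endogenously express α3β4* nAChRs (α3, β4, probably α5, sometimes β2); their α7 receptors give no signal under these conditions. Cells were kept at low passage (1−26 from frozen stocks). Function was read as 86Rb+ efflux, with agonist and antagonist modes tested up to 10 μM.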

[16] = target: T5, Neuronal acetylcholine receptors; alpha-3/beta-4, alpha-5, beta-2 (Homo sapiens); assay: Antagonist activity at alpha3beta4alpha5beta2 in human SH-SY5Y cells at 10 uM by 86Rb+ flux assay; format: functional, cell-based; summary of the method: as §3
[17] = target: Neuronal acetylcholine receptor subunit alpha-7 (Homo sapiens) (UniProt P36544); assay: Displacement of [3H]epibatidine from human alpha7 nAChR expressed in SH-EP1 cells at 10 uM by beta scintillation counting; format: cell-based
Chain of Neuronal acetylcholine receptor subunit alpha-7 (Homo sapiens) (P36544 whole entry): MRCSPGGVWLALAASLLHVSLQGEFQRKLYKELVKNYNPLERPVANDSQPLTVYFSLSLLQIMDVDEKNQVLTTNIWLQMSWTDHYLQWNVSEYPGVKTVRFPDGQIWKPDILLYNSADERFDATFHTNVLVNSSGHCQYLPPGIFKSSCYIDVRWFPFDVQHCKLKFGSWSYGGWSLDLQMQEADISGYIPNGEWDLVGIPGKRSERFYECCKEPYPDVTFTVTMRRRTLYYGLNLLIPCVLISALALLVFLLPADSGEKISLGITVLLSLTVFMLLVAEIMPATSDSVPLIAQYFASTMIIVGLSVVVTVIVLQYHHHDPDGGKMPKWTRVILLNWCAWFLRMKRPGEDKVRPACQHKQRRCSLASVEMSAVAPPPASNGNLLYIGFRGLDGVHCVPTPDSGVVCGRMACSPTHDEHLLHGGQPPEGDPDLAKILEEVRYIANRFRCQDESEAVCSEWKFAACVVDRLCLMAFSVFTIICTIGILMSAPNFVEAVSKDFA
Summary of the method: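 Membranes from SH-EP1 cells heterologously expressing human α7 nAChRs; test ligand at 10 μM competing with 10 nM [3H]epibatidine; protocol similar to the PDSP one.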

[18] = target: T1, Neuronal acetylcholine receptor; alpha3/beta4; assay: Displacement of [3H] epibatidine from rat alpha3beta4 nAChR expressed in HEK293 cells by liquid scintillation counting; format: cell-based
[19] = target: T2, Neuronal acetylcholine receptor; alpha4/beta2; assay: Displacement of [3H] epibatidine from rat alpha4beta2 nAChR expressed in HEK293 cells by liquid scintillation counting; format: cell-based
[20] = target: T2, Neuronal acetylcholine receptor; alpha4/beta2; assay: Displacement of [3H] epibatidine from rat alpha4beta2* nAChR in rat forebrain by liquid scintillation counting
[21] = Drug uptake in BALB/cJ mouse brain at 1 mg/kg after 15 mins; format: ADME, organism-based; parameters: dose 1 mg/kg; conditions: read-out: Drug uptake
[22] = Drug uptake in BALB/cJ mouse brain at 3 mg/kg after 15 mins; format: ADME, organism-based; parameters: dose 3 mg/kg; conditions: read-out: Drug uptake

Chain of Neuronal acetylcholine receptor; alpha2/beta2 (P12389 whole entry): as the sequence (P12389 whole entry) above
Chain of Neuronal acetylcholine receptor; alpha2/beta2 (P12390 whole entry): as the sequence (P12390 whole entry) above

O=C(NC1CC1)OCC[C@H]1C[C@@H]1c1cncc(OC[C@@H]2CCN2)c1
Ki [1]: 0.9 nM | Ki [2]: 720 nM | Ki [3]: 16 nM | Ki [4]: > 10000 nM | Ki [5]: 0.7 nM | Ki [6]: 2.4 nM | Ki [7]: 234 nM | Ratio Ki (Rattus norvegicus): > 100000 | EC50 [8]: 23.3 nM | Efficacy [9]: 27% | Efficacy [10]: 80% | IC50 [11]: 19.6 nM | Efficacy [12]: 82% | Activity [13]: inactive | Activity [14]: inactive | Activity [15]: inactive | Activity [16]: inactive

COCC[C@@H]1C[C@H]1c1cncc(OC[C@@H]2CCN2)c1
Ki [1]: 0.5 nM | Ki [2]: 405 nM | Ki [3]: 20 nM | Ki [4]: > 10000 nM | Ki [5]: 0.6 nM | Ki [6]: 6.2 nM | Ki [7]: 96.5 nM | Ratio Ki (Rattus norvegicus): > 16700 | EC50 [8]: 43.1 nM | Efficacy [9]: 8% | Efficacy [10]: 62% | IC50 [11]: 50.4 nM | Efficacy [12]: 75% | Activity [13]: inactive | Activity [14]: inactive | Activity [15]: inactive | Activity [16]: inactive

O=C(OCC[C@H]1C[C@@H]1c1cncc(OC[C@@H]2CCN2)c1)N1CCCC1
Ki [1]: 1.5 nM | Ki [2]: 2330 nM | Ki [3]: 21.5 nM | Ki [4]: > 10000 nM | Ki [5]: 0.8 nM | Ki [6]: 4 nM | Ki [7]: 162 nM | Ratio Ki (Rattus norvegicus): > 100000 | %max [17]: 30% | EC50 [8]: 44.4 nM | Efficacy [9]: 23% | Efficacy [10]: 69% | IC50 [11]: 48.5 nM | Efficacy [12]: 84% | Activity [13]: inactive | Activity [14]: inactive | Activity [15]: inactive | Activity [16]: inactive

OCCCCC#Cc1cncc(OC[C@@H]2CCN2)c1
Ratio Ki (Rattus norvegicus): 24000 | Ki [18]: 1000 nM | Ki [19]: 0.4 nM | Ki [20]: 0.9 nM | EC50 [8]: 5.8 nM | Efficacy [9]: 55% | Efficacy [10]: 100% | IC50 [11]: 4.8 nM | Efficacy [12]: 63% | Activity [13]: inactive | Activity [14]: inactive | Activity [15]: inactive | Activity [16]: inactive | concentration at 0.25 h [21]: 3 ng/g | concentration at 0.25 h [22]: 10 ng/g

O=C(Nc1ccccc1)OCC[C@H]1C[C@@H]1c1cncc(OC[C@@H]2CCN2)c1
Ki [1]: 1.2 nM | Ki [2]: 241 nM | Ki [3]: 24.4 nM | Ki [4]: 8850 nM | Ki [5]: 0.6 nM | Ki [6]: 5.9 nM | Ki [7]: 551 nM | Ratio Ki (Rattus norvegicus): 14800 | EC50 [8]: 48.9 nM | Efficacy [9]: 24% | Efficacy [10]: 78% | IC50 [11]: 50.2 nM | Efficacy [12]: 87% | Activity [13]: inactive | Activity [14]: inactive | Activity [15]: inactive | Activity [16]: inactive

OCC[C@@H]1C[C@H]1c1cncc(OC[C@@H]2CCN2)c1
Ki [1]: 0.5 nM | Ki [2]: 65 nM | Ki [3]: 17 nM | Ki [4]: 1040 nM | Ki [5]: 0.7 nM | Ki [6]: 3.7 nM | Ki [7]: 29 nM | Ratio Ki (Rattus norvegicus): 1500 | EC50 [8]: 34.6 nM | Efficacy [9]: 10% | Efficacy [10]: 65% | IC50 [11]: 50.9 nM | Efficacy [12]: 69% | Activity [13]: inactive | Activity [14]: inactive | Activity [15]: inactive | Activity [16]: inactive

CN(C)C(=O)OCC[C@H]1C[C@@H]1c1cncc(OC[C@@H]2CCN2)c1
Ki [1]: 0.3 nM | Ki [2]: 261 nM | Ki [3]: 15 nM | Ki [4]: > 10000 nM | Ki [5]: 0.4 nM | Ki [6]: 2.1 nM | Ki [7]: 281 nM | Ratio Ki (Rattus norvegicus): > 100000 | EC50 [8]: 18.2 nM | Efficacy [9]: 15% | Efficacy [10]: 71% | IC50 [11]: 19.1 nM | Efficacy [12]: 85% | Activity [13]: inactive | Activity [14]: inactive | Activity [15]: inactive | Activity [16]: inactive

CN1CCC[C@H]1c1cccnc1
Activity [13]: inactive | Activity [14]: inactive | Activity [15]: inactive | Activity [16]: inactive
